Converted amounts (≈) assume the structure as drawn.
Legend:
Plasmodium berghei [1] = experiment: Antiplasmodial activity against Plasmodium berghei infected in NMRI mice (Mus musculus) assessed as reduction of parasitaemia level at 10 mg/kg, perorally administered 1 day after post-infection measured after 3 days post-infection; assay type: functional; parameters: scale not given: the % may be the effect or the level left; settings: route oral
Method in brief: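 Groups of five NMRI mice infected with P. berghei received a single oral dose on day 1 postinfection. Read-out was percent reduction in parasitemia on day 3 postinfection. Individual measurements differed by less than 10%.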

Plasmodium falciparum [2] = experiment: Antimalarial activity against chloroquine-resistant Plasmodium falciparum K1 infected in human A+ erythrocytes assessed as [3H]hypoxanthine incorporation by semiautomated micro dilution assay; assay type: functional, organism-based
Plasmodium falciparum [3] = experiment: Antimalarial activity against chloroquine-sensitive Plasmodium falciparum NF54 infected in human A+ erythrocytes assessed as [3H]hypoxanthine incorporation by semi-automated micro dilution assay; assay type: functional, organism-based
[4] = Half life in Sprague-Dawley rat at 2.5 to 3.5 mg/kg, iv; assay type: ADME, organism-based; parameters: dose 2.5-3.5 mg/kg, route intravenous; settings: in vivo
Method in brief: (§1)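 Rats received an IV infusion over 5-10 min through a jugular cannula at 2.5-3.5 mg/kg, in DMSO/aqueous buffer or propylene glycol/ethanol/water. Oral gavage used aqueous suspensions in HPMC or CMC with 0.4% Tween 80 and 0.5% benzyl alcohol. Carotid blood was sampled, and plasma was acetonitrile-precipitated and measured by LC/MS against plasma calibration standards. Values are averages of 2-3 determinations.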

[5] = Plasma clearance in Sprague-Dawley rat at 2.5 to 3.5 mg/kg, iv; assay type: ADME, organism-based; parameters: dose 2.5-3.5 mg/kg, route intravenous; method in brief: as §1
[6] = Volume of distribution in Sprague-Dawley rat at 2.5 to 3.5 mg/kg, iv; assay type: ADME, organism-based; parameters: dose 2.5-3.5 mg/kg, route intravenous; settings: in vivo; method in brief: as §1
[7] = Oral bioavailability in Sprague-Dawley rat; assay type: ADME, organism-based; settings: in vivo; method in brief: as §1
Plasmodium berghei [8] = experiment: Antiplasmodial activity against Plasmodium berghei infected in NMRI mice (Mus musculus) assessed as mice (Mus musculus) survival days at 3 mg/kg, perorally daily once for 3 consecutive days measured after 4 days post-infection; assay type: functional; settings: route oral
Method in brief: (§2)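 P. berghei-infected NMRI mice, in groups of five, were dosed orally at 3 mg/kg on days +1, +2 and +3 postinfection. Parasitemia reduction, survival time and cure were scored.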

Plasmodium berghei [9] = experiment: Antiplasmodial activity against Plasmodium berghei infected in NMRI mice (Mus musculus) assessed as reduction of parasitaemia level at 3 mg/kg, perorally daily once for 3 consecutive days measured after 4 days post-infection; assay type: functional; parameters: scale not given: the % may be the effect or the level left; settings: route oral; method in brief: as §2
Plasmodium berghei [10] = experiment: Antiplasmodial activity against Plasmodium berghei infected in NMRI mice (Mus musculus) assessed as curing of parasitaemia at 3 mg/kg, perorally daily once for 3 consecutive days measured after 30 days post-infection; assay type: functional; settings: route oral; method in brief: as §2
[11] = Blood clearance in Sprague-Dawley rat at 2.5 to 3.5 mg/kg, iv; assay type: ADME, organism-based; parameters: dose 2.5-3.5 mg/kg, route intravenous; settings: whole blood; method in brief: as §1

| Structure (SMILES) | Activity (Plasmodium berghei [1]) | IC50 (Plasmodium falciparum [2]) | IC50 (Plasmodium falciparum [3]) | half-life [4] | clearance [5] | Vd [6] | bioavailability [7] | Survival (Plasmodium berghei [8]) | Activity (Plasmodium berghei [9]) | Activity (Plasmodium berghei [10]) | clearance [11] |
| --- | --- | --- | --- | --- | --- | --- | --- | --- | --- | --- | --- |
| O=C(O)C[C@H]1CC[C@]2(CC1)OO[C@]1(O2)C2CC3CC(C2)CC1C3 | 95% | 34 ng/mL (≈ 105 nM) | 45 ng/mL (≈ 140 nM) | – | – | – | – | – | – | – | – |
| Cc1ccc(S(=O)(=O)O)cc1.NCCNC(=O)C[C@H]1CC[C@]2(CC1)OO[C@]1(O2)C2CC3CC(C2)CC1C3 | 99.9% | – | – | – | – | – | – | – | – | – | – |
| CC(C)(N)CNC(=O)NC[C@H]1CC[C@]2(CC1)OO[C@]1(O2)C2CC3CC(C2)CC1C3.Cc1ccc(S(=O)(=O)O)cc1 | 97% | 3.2 ng/mL | 3.5 ng/mL | – | – | – | – | – | – | – | – |
| CC(C)(N)Cn1nnnc1C[C@H]1CC[C@]2(CC1)OO[C@]1(O2)C2CC3CC(C2)CC1C3 | 98% | 2.3 ng/mL (≈ 5.51 nM) | 1.5 ng/mL (≈ 3.59 nM) | – | – | – | – | – | – | – | – |
| Cc1ccc(S(=O)(=O)O)cc1.NC1(CNC(=O)C[C@H]2CC[C@]3(CC2)OO[C@]2(O3)C3CC4CC(C3)CC2C4)CC1 | 99.9% | 0.4 ng/mL | 0.52 ng/mL | – | – | – | – | – | – | – | – |
| CC(C)(CN)CNC(=O)C[C@H]1CC[C@]2(CC1)OO[C@]1(O2)C2CC3CC(C2)CC1C3.CS(=O)(=O)O | 99.9% | 0.46 ng/mL | 0.49 ng/mL | – | – | – | – | – | – | – | – |
| CC(C)(N)CNC(=O)N[C@H]1CC[C@]2(CC1)OO[C@]1(O2)C2CC3CC(C2)CC1C3.Cc1ccc(S(=O)(=O)O)cc1 | 63% | 8.4 ng/mL | 6.2 ng/mL | – | – | – | – | – | – | – | – |
| O=C(C[C@H]1CC[C@]2(CC1)OO[C@]1(O2)C2CC3CC(C2)CC1C3)N1CCN(CCO)CC1 | 96% | 1 ng/mL (≈ 2.3 nM) | 0.9 ng/mL (≈ 2.07 nM) | – | – | – | – | – | – | – | – |
| CC(C)(N)CNC(=O)[C@H]1CC[C@@]2(CC1)OO[C@@]1(O2)C2CC3CC(C2)CC1C3.Cc1ccc(S(=O)(=O)O)cc1 | 84% | 1.4 ng/mL | 0.74 ng/mL | – | – | – | – | – | – | – | – |
| NC(=O)CNC(=O)C[C@H]1CC[C@]2(CC1)OO[C@]1(O2)C2CC3CC(C2)CC1C3 | 99.6% | 3.9 ng/mL (≈ 10.3 nM) | 3.6 ng/mL (≈ 9.51 nM) | – | – | – | – | – | – | – | – |
| CC(C)(N)CNC(=O)CC[C@H]1CC[C@]2(CC1)OO[C@]1(O2)C2CC3CC(C2)CC1C3.Cc1ccc(S(=O)(=O)O)cc1 | >99.9% | 0.55 ng/mL | 0.82 ng/mL | 1 h | 134 mL/min/kg | 12 L/kg | 32% | 24.4 days | >99.9% | 0% | – |
| CS(=O)(=O)N1CCN(C(=O)C[C@H]2CC[C@]3(CC2)OO[C@]2(O3)C3CC4CC(C3)CC2C4)CC1 | <40% | – | – | – | – | – | – | – | – | – | – |
| Cc1ccc(S(=O)(=O)O)cc1.O=C(C[C@H]1CC[C@]2(CC1)OO[C@]1(O2)C2CC3CC(C2)CC1C3)N1CCNCC1 | >99.9% | 0.21 ng/mL | 0.24 ng/mL | 1.7 h | 168 mL/min/kg | 25 L/kg | 37% | – | >99.9% | 0% | 56.3 mL/min/kg |
| NC(=O)C1CCN(C(=O)C[C@H]2CC[C@]3(CC2)OO[C@]2(O3)C3CC4CC(C3)CC2C4)CC1 | 86% | – | 1.7 ng/mL (≈ 3.93 nM) | – | – | – | – | – | – | – | – |
| CC(C)(N)CNC(=O)OC[C@H]1CC[C@]2(CC1)OO[C@]1(O2)C2CC3CC(C2)CC1C3.Cc1ccc(S(=O)(=O)O)cc1 | >99.9% | 0.22 ng/mL | 0.36 ng/mL | – | – | – | – | 9.8 days | >99.9% | 0% | – |
| O=CN1CCN(C(=O)C[C@H]2CC[C@]3(CC2)OO[C@]2(O3)C3CC4CC(C3)CC2C4)CC1 | 99.8% | 0.39 ng/mL (≈ 0.932 nM) | 0.63 ng/mL (≈ 1.51 nM) | – | – | – | – | – | – | – | – |
| CC(C)(N)CNC(=O)C[C@H]1CC[C@@]2(CC1)OO[C@@]1(O2)C2CC3CC(C2)CC1C3.Cc1ccc(S(=O)(=O)O)cc1 | 96% | 1.7 ng/mL | 1.5 ng/mL | 0.617 h | 298 mL/min/kg | 16 L/kg | 15% | – | – | – | – |

— ChEMBL document CHEMBL1156768, “The structure-activity relationship of the antimalarial ozonide arterolane (OZ277)” (J Med Chem, 2010)
